One test addresses T1, human β-glucosidase GBA1 (Homo sapiens, UniProt P04062, R534H).
T1 sequence (P04062 40-536 R534H): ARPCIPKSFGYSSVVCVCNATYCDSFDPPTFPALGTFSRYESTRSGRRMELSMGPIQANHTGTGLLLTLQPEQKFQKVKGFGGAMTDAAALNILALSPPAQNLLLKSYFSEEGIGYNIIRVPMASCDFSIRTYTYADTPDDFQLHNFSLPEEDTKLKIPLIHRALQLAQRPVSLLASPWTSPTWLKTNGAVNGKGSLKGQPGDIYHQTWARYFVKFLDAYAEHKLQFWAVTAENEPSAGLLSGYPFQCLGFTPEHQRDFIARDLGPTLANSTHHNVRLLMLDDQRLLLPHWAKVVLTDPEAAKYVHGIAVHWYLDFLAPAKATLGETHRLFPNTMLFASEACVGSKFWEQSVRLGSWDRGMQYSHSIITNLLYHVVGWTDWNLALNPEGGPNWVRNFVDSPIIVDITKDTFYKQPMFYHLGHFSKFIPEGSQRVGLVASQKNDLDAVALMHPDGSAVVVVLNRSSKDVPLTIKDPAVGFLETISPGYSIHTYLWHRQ
As to the kind of experiment: In vitro apparent IC50, recombinant GBA1. The format is biochemical. In short, it runs like this:
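Recombinant human GBA1 (Cerezyme) preincubated with a range of test compound concentrations for 30 min at 37 °C, then added to 4-MU-Glc substrate mixture to measure residual activity. Reaction quenched with 1 M NaOH–glycine (pH 10.3); 4-MU fluorescence read at λEX 366 / λEM 445 nm. Apparent IC50 is the mean of three technical replicates.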

A further test deals with T2, GBA2 (Homo sapiens, UniProt Q9HCG7).
T2 sequence (Q9HCG7 1-927): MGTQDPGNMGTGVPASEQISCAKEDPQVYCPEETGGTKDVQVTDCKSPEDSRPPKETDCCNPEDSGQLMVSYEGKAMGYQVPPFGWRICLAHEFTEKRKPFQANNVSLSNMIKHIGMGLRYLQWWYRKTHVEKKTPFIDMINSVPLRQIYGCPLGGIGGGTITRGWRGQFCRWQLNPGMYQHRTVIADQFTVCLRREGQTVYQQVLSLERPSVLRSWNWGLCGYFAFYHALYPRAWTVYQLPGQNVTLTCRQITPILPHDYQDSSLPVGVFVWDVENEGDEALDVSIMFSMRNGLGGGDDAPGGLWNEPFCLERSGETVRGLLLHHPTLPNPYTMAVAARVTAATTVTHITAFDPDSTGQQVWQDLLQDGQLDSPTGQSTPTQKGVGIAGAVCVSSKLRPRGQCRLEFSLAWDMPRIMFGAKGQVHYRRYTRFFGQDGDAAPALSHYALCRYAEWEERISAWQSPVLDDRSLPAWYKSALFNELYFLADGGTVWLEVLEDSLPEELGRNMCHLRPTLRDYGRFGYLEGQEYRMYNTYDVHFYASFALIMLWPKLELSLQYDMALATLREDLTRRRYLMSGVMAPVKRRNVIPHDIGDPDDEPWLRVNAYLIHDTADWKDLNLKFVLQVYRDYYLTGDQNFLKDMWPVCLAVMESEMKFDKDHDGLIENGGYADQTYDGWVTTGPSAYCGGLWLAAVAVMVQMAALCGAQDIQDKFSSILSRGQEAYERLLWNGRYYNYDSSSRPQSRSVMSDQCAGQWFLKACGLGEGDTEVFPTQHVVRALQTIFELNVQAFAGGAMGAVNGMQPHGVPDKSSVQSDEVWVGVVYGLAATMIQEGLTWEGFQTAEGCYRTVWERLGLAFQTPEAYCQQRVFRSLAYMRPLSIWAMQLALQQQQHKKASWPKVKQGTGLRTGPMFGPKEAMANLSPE
Description: Competitive ABPP against β-glucosidase probe 14, GBA2+ HEK293T lysate. It counts as biochemical. The following applies: 5 from 30 to 0 μM, 1 h at 37 °C, pH 5.8.

Bounds are passed on as bounds.

Take `O=S1(=O)O[C@@H]2[C@H](O)[C@@H](O)[C@H](O)[C@@H](CO)[C@@H]2O1` [Compound 5, 1,6-epi-cyclophellitol cyclosulfate]: the half-inhibitory concentration (IC50) (commonly the concentration that gives 50% inhibition) on human β-glucosidase GBA1 is over 100 µM. Moreover, the “inhibition of probe 14 labeling of GBA2” value on GBA2 is listed as “no inhibition”.

Source of the values: paper PMC5532717 (ACS Central Science, 2017).
